In data set [1] the target is T1, Progesterone receptor (Rattus norvegicus) (UniProt Q63449).
T1 sequence (whole entry): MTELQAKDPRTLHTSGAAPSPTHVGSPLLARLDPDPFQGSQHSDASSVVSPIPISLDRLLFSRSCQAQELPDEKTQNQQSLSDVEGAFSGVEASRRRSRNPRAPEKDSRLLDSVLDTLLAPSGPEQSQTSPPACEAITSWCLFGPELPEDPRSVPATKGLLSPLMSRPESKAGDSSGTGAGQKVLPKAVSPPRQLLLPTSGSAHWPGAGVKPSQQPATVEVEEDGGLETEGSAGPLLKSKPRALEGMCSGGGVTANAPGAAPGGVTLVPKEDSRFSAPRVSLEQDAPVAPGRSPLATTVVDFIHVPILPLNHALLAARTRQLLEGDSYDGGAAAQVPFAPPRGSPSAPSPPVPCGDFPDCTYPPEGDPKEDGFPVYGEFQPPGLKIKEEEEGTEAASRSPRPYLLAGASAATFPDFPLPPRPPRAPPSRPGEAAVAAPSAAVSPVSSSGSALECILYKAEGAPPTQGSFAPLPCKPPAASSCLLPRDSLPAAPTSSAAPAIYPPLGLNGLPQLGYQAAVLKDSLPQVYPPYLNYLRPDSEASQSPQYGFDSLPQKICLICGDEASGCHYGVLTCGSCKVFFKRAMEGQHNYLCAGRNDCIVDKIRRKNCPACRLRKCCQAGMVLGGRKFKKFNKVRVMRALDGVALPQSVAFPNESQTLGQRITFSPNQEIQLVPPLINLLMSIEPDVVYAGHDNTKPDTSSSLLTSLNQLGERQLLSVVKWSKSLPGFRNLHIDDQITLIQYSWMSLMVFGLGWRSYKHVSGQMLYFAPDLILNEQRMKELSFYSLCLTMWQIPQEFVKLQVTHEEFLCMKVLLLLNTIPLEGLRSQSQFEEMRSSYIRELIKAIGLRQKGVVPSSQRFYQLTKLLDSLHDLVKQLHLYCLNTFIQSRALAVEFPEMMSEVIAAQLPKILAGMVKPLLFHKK
The data set can be described thus: Relative binding affinity for progesterone receptor compared to R5020.

Data set [2] is described as follows: Partition coefficient (logP). It is filed as physicochemical. Conditions: octanol/water. A digest of the protocol:
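Octanol/water partition measured as log P by the Minick method. For some reference progestins, log P was also measured by shake flask.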

Data set [3] deals with T2, Mineralocorticoid receptor (Rattus norvegicus) (UniProt P22199).
T2 sequence (whole entry): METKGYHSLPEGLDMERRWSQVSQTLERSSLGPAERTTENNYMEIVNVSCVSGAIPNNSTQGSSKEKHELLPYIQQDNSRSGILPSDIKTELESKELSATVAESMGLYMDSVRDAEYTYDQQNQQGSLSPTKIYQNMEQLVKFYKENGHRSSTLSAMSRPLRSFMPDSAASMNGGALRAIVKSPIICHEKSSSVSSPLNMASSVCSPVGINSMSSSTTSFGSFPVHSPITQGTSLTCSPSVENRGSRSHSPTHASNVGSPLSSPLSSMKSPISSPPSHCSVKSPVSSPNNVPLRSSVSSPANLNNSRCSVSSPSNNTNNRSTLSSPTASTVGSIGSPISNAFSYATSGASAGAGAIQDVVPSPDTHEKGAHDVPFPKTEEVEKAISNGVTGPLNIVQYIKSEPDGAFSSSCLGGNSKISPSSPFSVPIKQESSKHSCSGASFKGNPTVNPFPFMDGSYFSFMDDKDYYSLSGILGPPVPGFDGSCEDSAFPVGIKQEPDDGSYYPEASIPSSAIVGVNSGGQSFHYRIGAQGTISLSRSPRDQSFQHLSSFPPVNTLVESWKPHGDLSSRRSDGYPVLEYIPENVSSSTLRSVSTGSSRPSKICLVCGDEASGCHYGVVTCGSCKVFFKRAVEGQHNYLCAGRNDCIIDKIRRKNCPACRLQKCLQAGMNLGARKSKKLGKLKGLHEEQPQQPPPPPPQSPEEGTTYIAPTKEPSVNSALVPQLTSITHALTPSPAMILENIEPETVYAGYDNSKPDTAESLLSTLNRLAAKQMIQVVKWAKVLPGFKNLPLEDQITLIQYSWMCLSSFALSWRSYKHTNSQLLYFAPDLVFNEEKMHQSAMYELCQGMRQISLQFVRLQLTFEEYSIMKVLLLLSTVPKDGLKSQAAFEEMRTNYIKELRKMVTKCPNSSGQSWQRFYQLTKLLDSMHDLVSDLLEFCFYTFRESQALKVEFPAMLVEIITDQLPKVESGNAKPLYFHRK
The data set can be described thus: Relative binding affinity (RBA) for mineralocorticoid receptor compared to aldosterone.

Data set [4] deals with T1, Progesterone receptor (Rattus norvegicus). The data set can be described thus: Tissue distribution in muscle 1 hr after [18F]4 injection into estrogen-primed immature rats at normal dose. Type of data set: functional, tissue-based. The method in brief: (§1)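 Female Sprague-Dawley rats, 23 days old, primed with estradiol 5 μg s.c. in 20% ethanol/sunflower oil on two days and used 24 h later. Under ether, they received 51 μCi tracer (30 Ci/mmol) iv via the tail vein in 0.1 mL 10% ethanol/saline. Killed by decapitation at 1 h; tissues weighed and gamma-counted. Results as %ID/g or tissue ratios, mean ± SD, n = 5.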

Data set [5] has the same target. The experiment in a line: Tissue distribution in uterus 1 hr after [18F]4 injection into estrogen-primed immature rats at normal dose. It is filed as functional, tissue-based. A digest of the protocol:
as §1

For data set [6] the target is unchanged. The data set can be described thus: Tissue distribution in kidney 1 hr after [18F]4 injection into estrogen-primed immature rats at normal dose. It is filed as functional, tissue-based. A digest of the protocol:
as §1

Data set [7] has the same target. The data set can be described thus: Tissue distribution in uterus/muscle 1 hr after [18F]4 injection into estrogen-primed immature rats at normal dose. It is filed as functional, tissue-based. The method in brief: as §1

Structures are written as SMILES.

Take `CC(=O)[C@H]1CC[C@H]2[C@@H]3CCC4=CC(=O)CC[C@]4(C)[C@H]3CC[C@]12C`: the relative binding affinity (RBA) in data set [1] was found to be 13.

Usually logP stands for the decadic logarithm of the partition coefficient of the neutral form, usually between octanol and water. A low value points to a more hydrophilic compound. `CC[C@@H]1C[C@H]2[C@@H]3CCC4=CC(=O)CC[C@@H]4[C@H]3CC[C@]2(C)[C@H]1C(=O)CO`: the log partition coefficient (logP) in data set [2] amounted to 4.01. Besides, the values for the relative binding affinity (RBA) in data set [1] and in data set [3] were 200 and 0.92, respectively.

As for `CCC(=O)[C@@]1(C)CC[C@H]2[C@@H]3CCC4=CC(=O)CCC4=C3CC[C@@]21C` [PROMEGESTONE], the logP in data set [2] came out at 4.05. Besides, the relative binding affinity (RBA) came out at 100 in data set [1] and 0.93 in data set [3].

In the case of `CC[C@@H]1C[C@H]2[C@@H]3CCC4=CC(=O)CC[C@@H]4[C@H]3CC[C@]2(C)[C@H]1C(=O)CF`, the log partition coefficient (logP) in data set [2] was 4.66. For the same compound, the relative binding affinity (RBA) in data set [1] is 700; in data set [3] it was 3.2. The Injected dose/g is 0.42% in data set [4], 6.43% in data set [5], 1.05% in data set [6] and 16% in data set [7].

`C[C@]1(c2ccc(F)cc2)O[C@@H]2CC3C4CCC5=CC(=O)CC[C@@H]5C4CC[C@]3(C)[C@]2(C(=O)CO)O1` (stereo partly specified) returned a logP in data set [2] of 4.84. The relative binding affinity (RBA) in data set [1] was determined as 1.3.

The values above are taken from ChEMBL document CHEMBL1126647, “Fluorine-18-labeled progestin ketals: synthesis and target tissue uptake selectivity of potential imaging agents for receptor-positive breast tumors” (J Med Chem, 1993).
